Hits are enriched below; roughly 1.8% of the tested compounds scored in any of these assays.
Runt-SMMHC FRET: Runt domain-CBFb-SMMHC interaction inhibition. Q01196+Q13951. Cerulean-Runt/Venus-CBFb-SMMHC FRET ratio 530/480, 1 h. inhibition, % at 20 µM. 220,000 tested, 0.74% active;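 active means mean inhibition across duplicate retests at 20 µM reaching about 50%, limit read from the data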;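 further: 0% = DMSO wells and 100% = wells with excess untagged CBFb-SMMHC; inhibitors lower the FRET ratio by blocking Runt binding to CBFb-SMMHC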
RanGTP-Imp inh: disruptors of Ran-importin-beta complex formation – biochemical, FRET, CFP-Ran, YFP-importin-beta, homogeneous, primary screen; 300,000 tested, 1.1% active; cell-free CFP-Ran/YFP-importin-beta FRET ratio; inhibition, % (concentration not given with the values);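 active means more than half of the replicate wells show a fall in the fluorescence ratio signal beyond about 16%, limit read from the data, passing the limit was not always enough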;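 further: 0% = DMSO wells and 100% = Ran loaded with GDP instead of GTP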
Platelet DG rel: platelet dense granule release activity; 300,000 tested, 0.22% active; inhibition, %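 (compounds screened at 7.5 µM in platelet-rich plasma)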; human platelet-rich plasma, SFLLRN dense granule ATP release, luminescence;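 active means mean replicate score, as percent of positive control, at or above 50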
Rce1 inh: yeast Ras-converting enzyme inhibition; 290,000 tested, 0.27% active; yeast membranes, quenched prenylated peptide cleavage fluorescence; Q03530; AID 2563; calls only;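 active means fall in fluorescence gain of 50% or more versus controls, with final raw signal at or below 3038400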;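 further: plate controls were neutral control wells for no effect and wells lacking membranes for full effect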
Target sequence (Q03530 whole entry, looked up): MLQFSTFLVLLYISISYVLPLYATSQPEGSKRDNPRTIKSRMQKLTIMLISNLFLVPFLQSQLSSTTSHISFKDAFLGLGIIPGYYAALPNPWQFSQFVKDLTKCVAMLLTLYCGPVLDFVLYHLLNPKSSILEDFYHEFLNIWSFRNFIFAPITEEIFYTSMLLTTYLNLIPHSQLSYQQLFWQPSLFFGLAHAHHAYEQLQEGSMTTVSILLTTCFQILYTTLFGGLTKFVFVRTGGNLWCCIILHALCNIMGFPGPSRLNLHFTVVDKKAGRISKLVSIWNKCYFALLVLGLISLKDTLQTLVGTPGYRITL
Runt-CBFb FRET: inhibitors of human RUNX1 Runt domain binding to CBFb. Cerulean-Runt/Venus-CBFb FRET ratio 530/480, 1 h. inhibition, % at 20 µM. 220,000 tested, 0.46% active. AID 1496;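 active means inhibition over about 50% at 20 µM in the single-dose screen, limit read from the data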;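 further: 0% = DMSO wells and 100% = excess unlabeled CBFb competitor control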
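test system = Cerulean-Runt domain fusion protein, energy donor | probe or stimulus = Venus-CBFb binding partner, 100 nM | incubation = two 1 h room-temperature incubations shielded from light | detection = fluorescence energy transfer, 422 nm excitation, 530/480 nm emission | measure = loss of energy transfer signal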
YIC counter: counter-screen: alters YIC FRET probe signal; IC50, µM; Purified YIC probe, intramolecular FRET ratio YFP/CFP; AID 435026; 1,000 tested, 40% active; shares compounds with RanGTP-Imp inh;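 active means fitted half-maximal inhibitory concentration no more than tenfold above the top dose tested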
* marks the source's active call; other numbers are inactive results.

Results for Cc1cccc(-c2cc3nc(C)cc(NCCCN(C)C)n3n2)c1 ?
Runt-SMMHC FRET: 4; RanGTP-Imp inh: 2; Platelet DG rel: -19; Rce1 inh: inactive; Runt-CBFb FRET: 1

Results for O=c1cc(-c2ccccc2)c2cc(Cl)c(O)c(CN3CCOCC3)c2o1 ?
Runt-SMMHC FRET: 81; RanGTP-Imp inh: 4; Platelet DG rel: -1; Rce1 inh: inactive; Runt-CBFb FRET: -19

Results for CCc1ccc(-c2cc(C(F)(F)F)n3nc(C(=O)Nc4c(C)nn(Cc5ccccc5Cl)c4C)cc3n2)s1 ?
Runt-SMMHC FRET: 29; RanGTP-Imp inh: inconclusive; Platelet DG rel: -1; Rce1 inh: inactive; Runt-CBFb FRET: -23

Results for CCOc1ccc(OCc2ccc(C(=O)N(CC)CC)cc2)cc1 ?
Runt-SMMHC FRET: -3; RanGTP-Imp inh: 21*; Platelet DG rel: 9; Rce1 inh: inactive; Runt-CBFb FRET: -3; YIC counter: >50

Results for CC(=O)N(/N=C1\Sc2ccccc2C1=O)c1ccccc1C ?
Runt-SMMHC FRET: -9; RanGTP-Imp inh: 24*; Platelet DG rel: -4; Rce1 inh: inactive; YIC counter: 40*

What do the screens show for `COc1ccc(-c2cc3ccc(OCC(C)=O)cc3oc2=O)cc1OC`?
RanGTP-Imp inh: 4; Platelet DG rel: 5; Rce1 inh: inactive

What do the screens show for `O=C(Nc1cccc(O)c1)N1CCOCC1`?
Runt-SMMHC FRET: 9; RanGTP-Imp inh: -2; Platelet DG rel: -1; Rce1 inh: inactive; Runt-CBFb FRET: 2

Results for COc1ccccc1C(=O)NCCNc1nc2cc(C)cc(C)c2cc1C#N ?
RanGTP-Imp inh: 19*; Platelet DG rel: -7; Rce1 inh: inactive; YIC counter: 40*

How did N#C/C(=C\c1ccc[nH]1)C(=O)Nc1ccccc1Cl do in these assays?
RanGTP-Imp inh: -44; Platelet DG rel: 16; Rce1 inh: inactive

How did Cc1cc(C)n2c(SCC(=O)N(CC(C)C)c3c(N)n(CC(C)C)c(=O)[nH]c3=O)nnc2n1 do in these assays?
Runt-SMMHC FRET: -1; RanGTP-Imp inh: 3; Platelet DG rel: 1; Rce1 inh: inactive; Runt-CBFb FRET: 3

What do the screens show for `O=C1/C(=C/c2cccs2)Cc2ccccc21`?
Runt-SMMHC FRET: 3; RanGTP-Imp inh: -3; Platelet DG rel: 18; Rce1 inh: inactive; Runt-CBFb FRET: 1

What do the screens show for `Oc1cccc(Nc2nc(O)c(/C=C3\C=Nc4ccccc43)s2)c1`?
Runt-SMMHC FRET: -114; Runt-CBFb FRET: -40

What do the screens show for `Cc1ccc(OCCCN2C(=O)C(=O)c3cccc(C)c32)cc1`?
Runt-SMMHC FRET: -2; RanGTP-Imp inh: 0; Platelet DG rel: -16; Rce1 inh: inactive; Runt-CBFb FRET: -4

How did C=CCn1c(=O)c2c(nc3n2CCN3c2cccc(Cl)c2C)n(C)c1=O do in these assays?
Runt-SMMHC FRET: 4; RanGTP-Imp inh: 9; Platelet DG rel: 1; Rce1 inh: inactive; Runt-CBFb FRET: -1

What do the screens show for `COc1ccc(-n2c(N)c(C(=O)NCc3ccco3)c3nc4ccccc4nc32)c(OC)c1`?
Runt-SMMHC FRET: 95*; RanGTP-Imp inh: 33*; Platelet DG rel: -1; Rce1 inh: active; Runt-CBFb FRET: 40; YIC counter: 19*

Results for Cc1ccccc1Cn1nnc(-c2cccc(C(=O)O)c2)n1 ?
Runt-SMMHC FRET: -2; RanGTP-Imp inh: 16*; Platelet DG rel: 14; Rce1 inh: inactive; Runt-CBFb FRET: 0; YIC counter: >50

Results for COc1ccc(-c2cc(C(F)F)n3ncc(C(=O)NCCCN4CCCC4=O)c3n2)cc1 ?
Runt-SMMHC FRET: 23; RanGTP-Imp inh: 0; Platelet DG rel: -27; Rce1 inh: inactive; Runt-CBFb FRET: 8

What do the screens show for `Cc1ccc(-c2c(C(=O)N/N=C/c3ccc4c(c3)OCO4)nnn2-c2nonc2N)cc1`?
RanGTP-Imp inh: 23*; Platelet DG rel: -16; Rce1 inh: inactive; YIC counter: >50

Results for CN1CCN(C(=O)c2cc3nc(-c4ccccc4)cc(C(F)(F)F)n3n2)CC1 ?
Runt-SMMHC FRET: 2; RanGTP-Imp inh: 22*; Platelet DG rel: 4; Rce1 inh: inactive; Runt-CBFb FRET: -3; YIC counter: >50

What do the screens show for `Cc1ccccc1SC1CCN(C(=O)C2CCC(=O)N(C3CC3)C2)CC1` (stereo not given)?
RanGTP-Imp inh: 3; Platelet DG rel: 13; Rce1 inh: inactive

How did Cc1sc2ncnc(NCc3cccnc3)c2c1C do in these assays?
Runt-SMMHC FRET: 37; RanGTP-Imp inh: 37*; Platelet DG rel: 0; Rce1 inh: inactive; Runt-CBFb FRET: 15; YIC counter: >50

What do the screens show for `NC(=O)N/N=C/c1cn(CC(=O)Nc2ccc(F)cc2)c2ccccc12`?
Runt-SMMHC FRET: -2; RanGTP-Imp inh: -2; Platelet DG rel: -2; Rce1 inh: inactive; Runt-CBFb FRET: 0

Results for COc1ccc(-c2c(C)c3ccc(O)cc3oc2=O)cc1OC ?
RanGTP-Imp inh: 20*; Platelet DG rel: -7; Rce1 inh: inactive; YIC counter: 34*

Results for COc1cc2oc3ccc(C#Cc4ccccn4)cc3c(=O)c2cc1OC ?
RanGTP-Imp inh: -2; Platelet DG rel: 1; Rce1 inh: inactive

How did COc1cc(OC)cc(C(=O)NCCNc2nc3cc(C)cc(C)c3cc2C#N)c1 do in these assays?
RanGTP-Imp inh: 18*; Platelet DG rel: 3; Rce1 inh: inactive; YIC counter: 21*

What do the screens show for `CCCN1CCc2c(sc(NC(=O)c3ccc(S(=O)(=O)N4CCCC4)cc3)c2C(N)=O)C1`?
RanGTP-Imp inh: 9; Platelet DG rel: 5; Rce1 inh: inactive

How did Cc1ccc(C)c(OCCC(=O)OCC(=O)NC2CCCC2)c1 do in these assays?
RanGTP-Imp inh: 0; Platelet DG rel: -6; Rce1 inh: inactive

What do the screens show for `Oc1ccc(/C=N/Nc2ccc3ccccc3c2)c(O)c1`?
Runt-SMMHC FRET: 33; RanGTP-Imp inh: 16*; Platelet DG rel: -11; Rce1 inh: inactive; Runt-CBFb FRET: 15; YIC counter: >50

Results for O=C(Nc1cccc(O)c1)c1cc(-c2ccccc2Cl)on1 ?
RanGTP-Imp inh: -2; Platelet DG rel: 34; Rce1 inh: inactive

How did CC(=O)N1CCC(N(CCN2CCOCC2)C(=O)Nc2ccc(Cl)c(Cl)c2)CC1 do in these assays?
RanGTP-Imp inh: 19*; Platelet DG rel: -4; Rce1 inh: inactive; YIC counter: >50

Assay outcomes: PubChem BioAssay, several laboratories
